Test results reported in PMC8349901 (Journal of Peptide Science, 2021).
Non-standard residues stand in square brackets, D forms with d. Residues, ends and D or L forms follow the SMILES beside them. Bip = N[C@@H](Cc1ccc(-c2ccccc2)cc1)C(=O)O

Tests used:
[1] = Self-assembly kinetics by circular dichroism over 24 h; assay type: physicochemical; details: CD at 0, 1, 2, 4, 12, 24 h; 0.2 mM peptide, 5% HFIP/water, 25°C
In short: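 Lyophilized peptide, quantified by 215-nm HPLC calibration tied to amino acid analysis, was dissolved in HFIP, then water was added (pH 3–4 from residual TFA). Solutions were vortexed for 1 min and sonicated for 5 min. Spectra were scanned from 260 to 190 nm in a 0.1-mm quartz cell with 1.0-nm step, 1.0-nm bandwidth and 3 s per step, starting immediately after preparation.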

[2] = Negative-stain TEM of self-assembled nanoribbon morphology; assay type: physicochemical; details: 0.2 mM peptide, 5% HFIP/water, average of at least 100 measurements; for Nanoribbon width: pH 3–4, room temperature
In short: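 Peptide, quantified by HPLC peak area against amino-acid-analysis-calibrated curves, dissolved in HFIP and diluted with water to 0.2 mM (5% HFIP, pH 3–4 from residual TFA). Vortexed 1 min, sonicated 5 min. Assembled sample applied to carbon-coated copper grids for 30 s, blotted, stained 2 min with 5% uranyl acetate, and water-washed. Imaged at 80 kV. Dimensions averaged over ≥100 distinct fibrils.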

[3] = amino acid; glycine defined as 0; higher π = more hydrophobic; cited from earlier work

Row | Structure (SMILES) | Nanoribbon width [2] | Helical pitch ([2]; left-handed helical nanoribbons) | evolution of CD signal over 24 h (self-assembly kinetics) [1] | partition coefficient (π) between octanol and water relative to glycine [3]
1 | N[C@@H](Cc1ccccc1)C(=O)O [Phe, phenylalanine] | – | – | – | 1.79
2 | CC(=O)N[C@@H](Cc1ccc(-c2ccccc2)cc1)C(=O)N[C@@H](CCCCN)C(=O)N[C@@H](Cc1ccccc1)C(=O)N[C@@H](CCC(=O)O)C(=O)N[C@@H](Cc1ccccc1)C(=O)N[C@@H](CCCCN)C(=O)N[C@@H](Cc1ccccc1)C(=O)N[C@@H](CCC(=O)O)C(N)=O [Peptide 9, Ac‐BipKFEFKFE‐NH2] (Ac-[Bip]KFEFKFE-NH2) | 2.9 ± 0.5 nm | – | intensified dramatically over 24 h | –
3 | CC(=O)N[C@@H](Cc1ccc(-c2ccccc2)cc1)C(=O)N[C@@H](CCCCN)C(=O)N[C@@H](Cc1ccc(-c2ccccc2)cc1)C(=O)N[C@@H](CCC(=O)O)C(=O)N[C@@H](Cc1ccc(-c2ccccc2)cc1)C(=O)N[C@@H](CCCCN)C(=O)N[C@@H](Cc1ccc(-c2ccccc2)cc1)C(=O)N[C@@H](CCC(=O)O)C(N)=O [Peptide 6, Ac‐(BipKBipE)2‐NH2] (Ac-[Bip]K[Bip]E[Bip]K[Bip]E-NH2) | 5.5 ± 0.9 nm | – | no effect on evolution of signal intensity over time | –
4 | N[C@@H](Cc1c[nH]c2ccccc12)C(=O)O [Trp, tryptophan] | – | – | – | 2.25
5 | N[C@@H](CCc1ccccc1)C(=O)O [Hph, homophenylalanine] | – | – | – | 2.10

More lines, main results first:

Row | Nanoribbon width [2] | Helical pitch ([2]; left-handed helical nanoribbons) | Structure (SMILES) | evolution of CD signal over 24 h (self-assembly kinetics) [1] | partition coefficient (π) between octanol and water relative to glycine [3]
6 | 7.3 ± 1.6 nm | – | CC(=O)N[C@@H](Cc1c[nH]c2ccccc12)C(=O)N[C@@H](CCCCN)C(=O)N[C@@H](Cc1c[nH]c2ccccc12)C(=O)N[C@@H](CCC(=O)O)C(=O)N[C@@H](Cc1c[nH]c2ccccc12)C(=O)N[C@@H](CCCCN)C(=O)N[C@@H](Cc1c[nH]c2ccccc12)C(=O)N[C@@H](CCC(=O)O)C(N)=O [Peptide 3, Ac‐(WKWE)2‐NH2] (Ac-WKWEWKWE-NH2) | occurring over 24 h | –
7 | 8.8 ± 0.8 nm | 19.1 ± 1.3 nm | CC(=O)N[C@@H](Cc1ccccc1)C(=O)N[C@@H](CCCCN)C(=O)N[C@@H](Cc1ccccc1)C(=O)N[C@@H](CCC(=O)O)C(=O)N[C@@H](Cc1ccccc1)C(=O)N[C@@H](CCCCN)C(=O)N[C@@H](Cc1ccccc1)C(=O)N[C@@H](CCC(=O)O)C(N)=O [Peptide 1, Ac‐(FKFE)2‐NH2] | – | –
